Assay results gathered from unrelated publications.
Each line is one published result; the experiments were not run side by side.
Target: Ribosomal protein S6 kinase beta-1 (RPS6KB1, Homo sapiens, UniProt P23443)
Concentration: 1 µM

Structure (SMILES) | assay | remaining binding
COc1cnc(Nc2cccc(S(N)(=O)=O)c2)nc1N1CCN(c2ccccc2)C(=O)C1 | binding, competition with immobilised ligand | 71%
Nc1ncc2c(n1)-c1c([nH]c3ccc(C#CC4CC4)cc13)CCCC2 | binding, competition with immobilised ligand | 72%
CCCOc1ccc([C@H]2[C@H](C(=O)O)[C@@H](c3ccc4c(c3)OCO4)CN2CC(=O)Nc2c(CC)cccc2CC)cc1 | cell-free assay, competition with immobilised ligand | 76%
C=CC(=O)N1CCC(C(=O)NCC(=O)N2CCN(c3nc(-c4cnc(N)nc4C(F)F)nc(N4CCOCC4)n3)CC2)CC1 | binding, competition with immobilised ligand | 56%
Cc1c(C(=O)O)cc(-c2ccc(C3CCNCC3)cc2)c2ccc(-c3ccc(C(F)(F)F)cc3)cc12 | binding, competition with immobilised ligand | 100%
Cc1cnc(Nc2ccc(C(=O)N3CCC(N4CCCC4)CC3)cc2)nc1-c1cc2ccccc2s1 | binding, competition with immobilised ligand | 36%
CCN1CCN(Cc2ccc(C(=O)Nc3ccc(C)c(Oc4ccc5c(c4)CC(=O)N5)c3)cc2C(F)(F)F)CC1 | binding, competition with immobilised ligand | 100%
C[C@@H]1CCN(c2nccc(-c3cnn4ncccc34)n2)C1 | binding | 87%
O=C(NC[C@@H]1[C@H]2CN(C(=O)OCc3cc(C(F)(F)F)cc(C(F)(F)F)c3)C[C@@H]12)c1ccc2[nH]nnc2c1 | cell-free assay, competition with immobilised ligand | 86%
N[C@@H]1CCN(c2nccc(-c3cnn4ncccc34)n2)C1 | binding | 100%
CNC(=O)[C@@H]1CC[C@@H](n2c(-c3ccc4cnccc4c3)nc3ccc(C(=O)NCc4cccc(C(N)=O)c4)cc32)C1 | binding, competition with immobilised ligand | 87%
N#CC1(c2ccccn2)CCN(Cc2cc(C(=O)N3CCCC3)c(=O)n3ccccc23)CC1 | binding, competition with immobilised ligand | 34%
CN(CCCC(F)(F)F)c1nccc(-c2cnn3ncccc23)n1 | binding | 100%
C[C@H](NC(=O)c1cnc2n1[C@](C)(Cc1ccc(C#N)cc1)C(=O)N2c1cc(Cl)c(F)c(Cl)c1)C(=O)NC1(c2ccccn2)CC1 | cell-free assay, competition with immobilised ligand | 100%
O=C(NCCCN1CCOCC1)c1ccc(Nc2ncc(Cl)c(-c3ccc(Cl)s3)n2)cc1 | binding, competition with immobilised ligand | 38%
CC1CCCN1c1nccc(-c2cnn3ncccc23)n1 (stereo not drawn) | binding | 100%
O=C(NS(=O)(=O)c1ccc(NCC2CCOCC2)c([N+](=O)[O-])c1)c1ccc(N2CCN(Cc3ccc(C(F)(F)F)cc3-c3ccc(Cl)cc3)CC2)cc1Oc1cnc2[nH]ccc2c1 | cell-free assay, competition with immobilised ligand | 81%
c1cnn2ncc(-c3ccnc(N4CCC45COC5)n3)c2c1 | binding | 66%
O=C(NCC1CCOCC1)c1n[nH]cc1NC(=O)c1c(F)cccc1F | binding, competition with immobilised ligand | 87%
CN(C)c1ncc(F)c(-c2cnn3ncccc23)n1 | binding | 78%
O=C(NCCCN1CCOCC1)c1ccc(Nc2nccc(-c3cc4ccccc4s3)n2)cc1 | binding, competition with immobilised ligand | 92%
